Assay [1] concerns the target T1, Adenosine receptor A3 (Homo sapiens, UniProt P0DMS8).
T1 sequence (P0DMS8 whole entry): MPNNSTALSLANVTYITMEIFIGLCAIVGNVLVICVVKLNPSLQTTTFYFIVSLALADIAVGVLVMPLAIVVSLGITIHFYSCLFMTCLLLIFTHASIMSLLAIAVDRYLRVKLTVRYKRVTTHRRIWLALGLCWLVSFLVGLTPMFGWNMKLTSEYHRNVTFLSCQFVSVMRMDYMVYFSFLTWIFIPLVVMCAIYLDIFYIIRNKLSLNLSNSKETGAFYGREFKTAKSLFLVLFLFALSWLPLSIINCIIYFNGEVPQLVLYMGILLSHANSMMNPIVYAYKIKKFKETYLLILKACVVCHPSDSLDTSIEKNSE
Description: Displacement of [3H]PSB-11 from human adenosine A3 receptor expressed in CHO cells. The format is cell-based. On the technique in general: Displacement assays read how much labelled ligand stays bound in the presence of the test substance.

Assay [2] addresses Adenosine receptor A2a (Rattus norvegicus, UniProt P30543). The assay is described as follows: Binding affinity to rat adenosine A2A receptor.
Assay [3] deals with T1, Adenosine receptor A3. Description: Binding affinity to human adenosine A3 receptor.
Assay [4] concerns the target T2, Adenosine receptor A2b (Homo sapiens, UniProt P29275).
T2 sequence (P29275 whole entry): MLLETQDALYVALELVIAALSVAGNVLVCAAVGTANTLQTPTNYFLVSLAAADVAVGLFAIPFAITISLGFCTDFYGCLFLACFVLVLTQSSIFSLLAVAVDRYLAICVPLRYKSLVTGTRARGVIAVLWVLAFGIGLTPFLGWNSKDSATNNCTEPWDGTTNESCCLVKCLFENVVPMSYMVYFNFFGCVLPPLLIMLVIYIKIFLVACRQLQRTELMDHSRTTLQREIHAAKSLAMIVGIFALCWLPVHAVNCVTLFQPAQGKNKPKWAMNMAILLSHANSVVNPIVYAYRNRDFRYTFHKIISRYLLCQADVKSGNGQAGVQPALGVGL
Description: Displacement of [3H]PSB-603 from human adenosine A2B receptor.

In assay [5] the target is T2, Adenosine receptor A2b. Description: Binding affinity to human adenosine A2B receptor.
Assay [6] has as its target T3, Adenosine receptor A1 (Rattus norvegicus, UniProt P25099).
T3 sequence (P25099 whole entry): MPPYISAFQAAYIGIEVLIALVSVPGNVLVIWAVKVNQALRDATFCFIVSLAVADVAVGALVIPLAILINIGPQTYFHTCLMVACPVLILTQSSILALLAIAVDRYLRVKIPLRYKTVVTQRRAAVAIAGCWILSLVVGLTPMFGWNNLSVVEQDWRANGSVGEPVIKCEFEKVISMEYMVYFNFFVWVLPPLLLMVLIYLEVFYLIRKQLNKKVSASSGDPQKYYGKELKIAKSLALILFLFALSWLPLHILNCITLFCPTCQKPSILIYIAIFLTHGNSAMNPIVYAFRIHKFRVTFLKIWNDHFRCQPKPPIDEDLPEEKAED
Description: Displacement of [3H]CCPA from adenosine A1 receptor in rat brain cortex. The format is tissue-based. A digest of the protocol:
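Radioligand binding to rat A1 receptors in rat brain cortical membrane preparations. Values are given as Ki, or as % inhibition of radioligand binding at the indicated concentration.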

Assay [7] has as its target T3, Adenosine receptor A1. Description: Binding affinity to rat adenosine A1 receptor.
Assay [8] has as its target T4, Adenosine receptor A1 (Homo sapiens, UniProt P30542).
T4 sequence (P30542 whole entry): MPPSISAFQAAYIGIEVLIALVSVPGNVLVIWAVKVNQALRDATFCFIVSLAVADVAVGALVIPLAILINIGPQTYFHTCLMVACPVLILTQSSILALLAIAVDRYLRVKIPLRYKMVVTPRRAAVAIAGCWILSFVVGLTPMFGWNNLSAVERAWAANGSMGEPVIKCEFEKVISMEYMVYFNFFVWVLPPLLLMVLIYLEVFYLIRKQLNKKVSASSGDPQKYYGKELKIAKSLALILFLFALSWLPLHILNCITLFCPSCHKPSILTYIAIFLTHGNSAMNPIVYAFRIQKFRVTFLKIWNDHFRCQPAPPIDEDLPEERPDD
The assay is described as follows: Displacement of [3H]CCPA from human adenosine A1 receptor expressed in CHO cells. It counts as cell-based. In short, it runs like this: (§1)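 Radioligand binding to human receptors recombinantly expressed in Chinese hamster ovary (CHO) cells. Results are Ki, or % inhibition of radioligand binding at the indicated concentration.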

Assay [9] deals with T4, Adenosine receptor A1. The assay is described as follows: Binding affinity to human adenosine A1 receptor.
Assay [10] concerns the target T5, Adenosine receptor A2a (Homo sapiens, UniProt P29274). The assay is described as follows: Displacement of [3H]MSX-2 from human adenosine A2A receptor expressed in CHO cells. It counts as cell-based. A digest of the protocol:
as §1

Assay [11] has as its target T5, Adenosine receptor A2a. The assay is described as follows: Binding affinity to human adenosine A2A receptor.

This passage reports Ki results from ChEMBL document CHEMBL3091303, “1,3-Dialkyl-substituted tetrahydropyrimido[1,2-f]purine-2,4-diones as multiple target drugs for the potential treatment of neurodegenerative diseases” (Bioorg Med Chem, 2013).

The structures appear in SMILES notation.

As usually defined, the Ki is a dissociation constant, usually derived from enzyme kinetics or from competition with a known ligand. Low values mean a stronger hold on the target, high ones a looser hold on the target.

T5 sequence (P29274 whole entry): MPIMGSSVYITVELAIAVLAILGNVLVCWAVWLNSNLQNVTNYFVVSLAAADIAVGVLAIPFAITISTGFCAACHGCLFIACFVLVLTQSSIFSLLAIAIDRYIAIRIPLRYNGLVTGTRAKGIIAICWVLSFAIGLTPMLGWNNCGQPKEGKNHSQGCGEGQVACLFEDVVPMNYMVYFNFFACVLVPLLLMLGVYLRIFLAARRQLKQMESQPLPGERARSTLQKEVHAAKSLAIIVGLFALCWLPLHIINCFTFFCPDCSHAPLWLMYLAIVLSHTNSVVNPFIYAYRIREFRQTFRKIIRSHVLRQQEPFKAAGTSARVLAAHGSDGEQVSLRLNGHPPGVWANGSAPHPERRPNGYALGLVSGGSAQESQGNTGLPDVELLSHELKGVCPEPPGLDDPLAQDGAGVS
Adenosine receptor A2a (Rattus norvegicus, UniProt P30543), sequence (P30543 whole entry): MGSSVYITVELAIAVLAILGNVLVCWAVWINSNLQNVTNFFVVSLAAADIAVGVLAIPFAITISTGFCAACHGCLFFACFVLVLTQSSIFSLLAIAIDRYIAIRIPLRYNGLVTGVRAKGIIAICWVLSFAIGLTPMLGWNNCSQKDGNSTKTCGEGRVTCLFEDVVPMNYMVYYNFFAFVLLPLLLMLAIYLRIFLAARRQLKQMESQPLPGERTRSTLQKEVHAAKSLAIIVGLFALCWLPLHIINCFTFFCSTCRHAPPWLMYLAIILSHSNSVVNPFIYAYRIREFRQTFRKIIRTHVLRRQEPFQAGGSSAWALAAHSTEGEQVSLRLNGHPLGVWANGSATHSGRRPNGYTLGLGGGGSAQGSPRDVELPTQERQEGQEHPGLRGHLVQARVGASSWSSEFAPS

For `Cn1c(=O)c2c(nc3n2CCCN3c2ccc(F)cc2)n(C)c1=O`, the Ki on Adenosine receptor A3 [1] was 13.3 µM; on Adenosine receptor A2a [2], 147 nM; at Adenosine receptor A3 [3], 13.3 µM; on Adenosine receptor A2b [4] it was 10 µM; on Adenosine receptor A2b [5] it was 10 µM; on Adenosine receptor A1 [6], greater than 25 µM. Also, the Ki was greater than 25 µM at Adenosine receptor A1 [7]; 16.7 µM at Adenosine receptor A1 [8]; 16.7 µM at Adenosine receptor A1 [9]; 1180 nM at Adenosine receptor A2a [10]; 1880 nM at Adenosine receptor A2a [11].
